The target in assay [1] is T1, Parathyroid hormone/parathyroid hormone-related peptide receptor (Homo sapiens, UniProt Q03431).
T1 sequence (Q03431 whole entry): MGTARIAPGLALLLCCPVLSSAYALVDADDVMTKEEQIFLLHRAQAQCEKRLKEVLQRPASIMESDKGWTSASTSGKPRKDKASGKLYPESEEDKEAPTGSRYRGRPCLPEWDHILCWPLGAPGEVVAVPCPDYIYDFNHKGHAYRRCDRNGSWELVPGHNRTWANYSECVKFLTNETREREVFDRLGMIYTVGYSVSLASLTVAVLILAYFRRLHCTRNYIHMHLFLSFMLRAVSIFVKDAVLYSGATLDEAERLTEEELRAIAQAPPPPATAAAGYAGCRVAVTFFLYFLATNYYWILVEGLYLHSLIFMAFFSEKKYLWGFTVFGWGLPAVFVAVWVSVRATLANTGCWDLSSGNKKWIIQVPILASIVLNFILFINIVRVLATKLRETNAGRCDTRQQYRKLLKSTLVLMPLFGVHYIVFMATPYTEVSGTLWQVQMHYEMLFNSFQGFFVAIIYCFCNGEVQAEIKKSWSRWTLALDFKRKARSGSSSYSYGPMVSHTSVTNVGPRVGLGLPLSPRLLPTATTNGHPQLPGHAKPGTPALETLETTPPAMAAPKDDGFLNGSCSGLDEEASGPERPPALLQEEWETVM
Put plainly: Agonist activity at human PTH1 receptor expressed in human GP2.3 cells assessed as induction of cAMP after 12 to 20 mins by luciferase reporter gene assay. In kind it is functional, cell-based. The settings on record: read-out: EC50.

Assay [2] deals with T2, Parathyroid hormone/parathyroid hormone-related peptide receptor (Homo sapiens) (UniProt Q03431).
T2 sequence (whole entry): T1 sequence (Q03431 whole entry)
Nature of the assay: Agonist activity at human PTH1 receptor expressed in human GP2.3 cells assessed as induction of cAMP after 12 to 20 mins by luciferase reporter gene assay relative to PTH(1 to 34 residues)-NH2. In kind it is functional, cell-based. For orientation: In a reporter assay the amount or activity of a reporter protein is the signal.

In assay [3] the target is T2, Parathyroid hormone/parathyroid hormone-related peptide receptor (Homo sapiens). Put plainly: Agonist activity at extracellular domain truncate human PTH1 receptor expressed in GD5 cells assessed as induction of cAMP after 12 to 20 mins by luciferase reporter gene assay. Type of assay: functional, cell-based. In short, it runs like this:
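HEK293-derived lines stably expressing Glosensor cAMP reporter plus full-length human PTHR1 (GP2.3) or ECD-truncated PTHR1 (GD5). Confluent monolayers preincubated at room temperature in CO2-independent medium with 0.5 mM D-luciferin until baseline stable (30 min), then varied agonist concentrations added. Maximal luminescence (12−20 min) used for sigmoidal variable-slope fits.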

The target is the same in assay [4]. Put plainly: Displacement of [125I]-PTH(1 to 34 residues) from R0 state of human PTHR1 expressed in African green monkey COS7 cell membranes incubated for >1 hr in presence of GTPgammaS by gamma radiation method. (Displacement assays read how much labelled ligand stays bound in the presence of the test substance.)

Active and inactive are the calls of the source. The calls are words filed in the database; no cut-off is given here. Numbered stars: 1 amine (or outer) side, 2 acyl side, 3 side chain; on linkers, the order of the positions; unused ones are H or OH. Square brackets hold non-standard residues; d marks the D form. Peptide text beside a SMILES is read from it. * marks the point of attachment. NH(1S,2S-2-CONH2-cPent) = NC(=O)[C@H]1CCC[C@@H]1N*; ACPC(1S,2S) = N[C@H]1CCC[C@@H]1C(=O)*; X1 = O=C([C@H]1CCC[C@@H]1N[*:1])[*:2]; X2 = O=C([C@H]1CNC[C@@H]1N[*:1])[*:2]; Aib = CC(C)(N)C(=O)O

`CC[C@H](C)[C@H](NC(=O)[C@H](CCC(=O)O)NC(=O)[C@H](CO)NC(=O)[C@H]1CCC[C@@H]1NC(=O)[C@@H](N)CO)C(=O)N[C@@H](CCC(N)=O)C(=O)N[C@@H](CC(C)C)C(=O)N[C@@H](CCSC)C(=O)N[C@@H](Cc1cnc[nH]1)C(=O)N[C@@H](CC(N)=O)C(=O)N[C@@H](CC(C)C)C(=O)NCC(=O)N[C@@H](CCCCN)C(=O)N[C@@H](Cc1cnc[nH]1)C(=O)N[C@@H](CC(C)C)C(=O)N[C@@H](CC(N)=O)C(=O)N[C@@H](CO)C(=O)N[C@@H](CCSC)C(=O)N[C@@H](CCC(=O)O)C(=O)N[C@@H](CCCNC(=N)N)C(=O)N[C@H](C(=O)N[C@@H](CCC(=O)O)C(=O)N[C@@H](Cc1c[nH]c2ccccc12)C(=O)N[C@@H](CC(C)C)C(=O)N[C@@H](CCCNC(=N)N)C(=O)N[C@@H](CCCCN)C(=O)N[C@@H](CCCCN)C(=O)N[C@@H](CC(C)C)C(=O)N[C@@H](CCC(N)=O)C(=O)N[C@@H](CC(=O)O)C(=O)N[C@H](C(=O)N[C@@H](Cc1cnc[nH]1)C(=O)N[C@@H](CC(N)=O)C(=O)N[C@@H](Cc1ccccc1)C(N)=O)C(C)C)C(C)C`: the concentration giving a half-maximal response (EC50) (commonly the midpoint of the concentration-response curve) in assay [1] was 0.27 nM. Further, the fold change (FC) in assay [2] was 3. Further, the result in assay [3] was Active.
The like results for `CC[C@H](C)[C@H](NC(=O)[C@H](CCC(=O)O)NC(=O)[C@H](CO)NC(=O)[C@@H](NC(=O)[C@@H](N)CO)C(C)C)C(=O)N[C@H]1CCC[C@@H]1C(=O)N[C@@H](CC(C)C)C(=O)N[C@@H](CCSC)C(=O)N[C@@H](Cc1cnc[nH]1)C(=O)N[C@@H](CC(N)=O)C(=O)N[C@@H](CC(C)C)C(=O)NCC(=O)N[C@@H](CCCCN)C(=O)N[C@@H](Cc1cnc[nH]1)C(=O)N[C@@H](CC(C)C)C(=O)N[C@@H](CC(N)=O)C(=O)N[C@@H](CO)C(=O)N[C@@H](CCSC)C(=O)N[C@@H](CCC(=O)O)C(=O)N[C@@H](CCCNC(=N)N)C(=O)N[C@H](C(=O)N[C@@H](CCC(=O)O)C(=O)N[C@@H](Cc1c[nH]c2ccccc12)C(=O)N[C@@H](CC(C)C)C(=O)N[C@@H](CCCNC(=N)N)C(=O)N[C@@H](CCCCN)C(=O)N[C@@H](CCCCN)C(=O)N[C@@H](CC(C)C)C(=O)N[C@@H](CCC(N)=O)C(=O)N[C@@H](CC(=O)O)C(=O)N[C@H](C(=O)N[C@@H](Cc1cnc[nH]1)C(=O)N[C@@H](CC(N)=O)C(=O)N[C@@H](Cc1ccccc1)C(N)=O)C(C)C)C(C)C` were, in that order, 0.34 nM, 3.7 and “Active”.
For `CSCC[C@H](NC(=O)[C@H](CO)NC(=O)[C@H](CC(N)=O)NC(=O)[C@H](CC(C)C)NC(=O)[C@H](Cc1cnc[nH]1)NC(=O)[C@H](CCCCN)NC(=O)CNC(=O)[C@H](CC(C)C)NC(=O)[C@H](CC(N)=O)NC(=O)[C@H](Cc1cnc[nH]1)NC(=O)[C@H](CCSC)NC(=O)[C@H](CC(C)C)NC(=O)[C@H](CCC(N)=O)NC(=O)[C@H]1CCC[C@@H]1NC(=O)[C@H](CCC(=O)O)NC(=O)[C@H](CO)NC(=O)[C@@H](NC(=O)[C@@H](N)CO)C(C)C)C(=O)N[C@@H](CCC(=O)O)C(=O)N[C@@H](CCCNC(=N)N)C(=O)N[C@H](C(=O)N[C@@H](CCC(=O)O)C(=O)N[C@@H](Cc1c[nH]c2ccccc12)C(=O)N[C@@H](CC(C)C)C(=O)N[C@@H](CCCNC(=N)N)C(=O)N[C@@H](CCCCN)C(=O)N[C@@H](CCCCN)C(=O)N[C@@H](CC(C)C)C(=O)N[C@@H](CCC(N)=O)C(=O)N[C@@H](CC(=O)O)C(=O)N[C@H](C(=O)N[C@@H](Cc1cnc[nH]1)C(=O)N[C@@H](CC(N)=O)C(=O)N[C@@H](Cc1ccccc1)C(N)=O)C(C)C)C(C)C` the same measures were 0.17 nM, 1.9 and “Active”.
The like results for `CC[C@H](C)[C@H](NC(=O)[C@H](CCC(=O)O)NC(=O)[C@H](CO)NC(=O)[C@@H](NC(=O)[C@H]1CCC[C@@H]1N)C(C)C)C(=O)N[C@@H](CCC(N)=O)C(=O)N[C@@H](CC(C)C)C(=O)N[C@@H](CCSC)C(=O)N[C@@H](Cc1cnc[nH]1)C(=O)N[C@@H](CC(N)=O)C(=O)N[C@@H](CC(C)C)C(=O)NCC(=O)N[C@@H](CCCCN)C(=O)N[C@@H](Cc1cnc[nH]1)C(=O)N[C@@H](CC(C)C)C(=O)N[C@@H](CC(N)=O)C(=O)N[C@@H](CO)C(=O)N[C@@H](CCSC)C(=O)N[C@@H](CCC(=O)O)C(=O)N[C@@H](CCCNC(=N)N)C(=O)N[C@H](C(=O)N[C@@H](CCC(=O)O)C(=O)N[C@@H](Cc1c[nH]c2ccccc12)C(=O)N[C@@H](CC(C)C)C(=O)N[C@@H](CCCNC(=N)N)C(=O)N[C@@H](CCCCN)C(=O)N[C@@H](CCCCN)C(=O)N[C@@H](CC(C)C)C(=O)N[C@@H](CCC(N)=O)C(=O)N[C@@H](CC(=O)O)C(=O)N[C@H](C(=O)N[C@@H](Cc1cnc[nH]1)C(=O)N[C@@H](CC(N)=O)C(=O)N[C@@H](Cc1ccccc1)C(N)=O)C(C)C)C(C)C` ({ACPC(1S,2S)}-VSEIQLMHNLGKHLNSMERVEWLRKKLQDVHNF-NH2) were, in that order, 0.15 nM, 1.6 and “Active”.
As to `CC[C@H](C)[C@H](NC(=O)[C@H]1CCC[C@@H]1NC(=O)[C@H](CCCCN)NC(=O)CNC(=O)[C@H](CCCCN)NC(=O)[C@H](CC(=O)O)NC(=O)[C@H](Cc1cnc[nH]1)NC(=O)[C@H](CC(C)C)NC(=O)[C@H]1CCC[C@@H]1NC(=O)[C@H](CCC(N)=O)NC(=O)[C@H]1CCC[C@@H]1NC(=O)[C@H](CCC(=O)O)NC(=O)[C@H](CO)NC(=O)[C@@H](NC(=O)[C@H]1CCC[C@@H]1N)C(C)C)C(=O)N[C@@H](CCC(N)=O)C(=O)N[C@@H](CC(=O)O)C(=O)N[C@H]1CCC[C@@H]1C(=O)N[C@@H](CCCNC(=N)N)C(=O)N[C@@H](CCCNC(=N)N)C(=O)N[C@@H](CCCNC(=N)N)C(=O)N[C@H]1CNC[C@@H]1C(=O)N[C@@H](CC(C)C)C(=O)N[C@@H](CC(C)C)C(=O)N[C@@H](CCC(=O)O)C(=O)N[C@H]1CNC[C@@H]1C(=O)N[C@@H](CC(C)C)C(=O)N[C@@H](CC(C)C)C(=O)NC(C)(C)C(=O)N[C@H]1CCC[C@@H]1C(=O)N[C@@H](CC(C)C)C(=O)N[C@@H](Cc1cnc[nH]1)C(=O)N[C@H](C(=O)N[C@H]1CCC[C@@H]1C(N)=O)[C@@H](C)O` ({ACPC(1S,2S)}-VSE[X1]Q[X1]LHDKGK[X1]IQD[X1]RRR[X2]LLE[X2]LL[Aib][X1]LHT-{NH(1S,2S-2-CONH2-cPent)}), the EC50 in assay [1] stood at 0.36 nM. Also, the fold change (FC) in assay [2] worked out at 5.3. For the same molecule, in assay [4], the inhibition result is “Active”.
Regarding `CC[C@H](C)[C@H](NC(=O)[C@H](CCC(=O)O)NC(=O)[C@H](CO)NC(=O)[C@@H](NC(=O)[C@@H](N)CO)C(C)C)C(=O)N[C@@H](CCC(N)=O)C(=O)N[C@H]1CCC[C@@H]1C(=O)N[C@@H](CCSC)C(=O)N[C@@H](Cc1cnc[nH]1)C(=O)N[C@@H](CC(N)=O)C(=O)N[C@@H](CC(C)C)C(=O)NCC(=O)N[C@@H](CCCCN)C(=O)N[C@@H](Cc1cnc[nH]1)C(=O)N[C@@H](CC(C)C)C(=O)N[C@@H](CC(N)=O)C(=O)N[C@@H](CO)C(=O)N[C@@H](CCSC)C(=O)N[C@@H](CCC(=O)O)C(=O)N[C@@H](CCCNC(=N)N)C(=O)N[C@H](C(=O)N[C@@H](CCC(=O)O)C(=O)N[C@@H](Cc1c[nH]c2ccccc12)C(=O)N[C@@H](CC(C)C)C(=O)N[C@@H](CCCNC(=N)N)C(=O)N[C@@H](CCCCN)C(=O)N[C@@H](CCCCN)C(=O)N[C@@H](CC(C)C)C(=O)N[C@@H](CCC(N)=O)C(=O)N[C@@H](CC(=O)O)C(=O)N[C@H](C(=O)N[C@@H](Cc1cnc[nH]1)C(=O)N[C@@H](CC(N)=O)C(=O)N[C@@H](Cc1ccccc1)C(N)=O)C(C)C)C(C)C`, the EC50 in assay [1] worked out at 0.12 nM. Also, in assay [2], the fold change (FC) worked out at 1.3. For the same molecule, in assay [3], the outcome was Active.
Turning to `CC[C@H](C)[C@H](NC(=O)[C@H](CC(C)C)NC(=O)[C@H]1CNC[C@@H]1NC(=O)[C@H](Cc1cnc[nH]1)NC(=O)[C@H](CC(C)C)NC(=O)[C@H](Cc1ccccc1)NC(=O)[C@H]1CNC[C@@H]1NC(=O)[C@H](CCCNC(=N)N)NC(=O)[C@H](CCCNC(=N)N)NC(=O)[C@H](CCCNC(=N)N)NC(=O)[C@H]1CCC[C@@H]1NC(=O)[C@H](CC(=O)O)NC(=O)[C@H](CCC(N)=O)NC(=O)[C@@H](NC(=O)[C@H]1CCC[C@@H]1NC(=O)[C@H](CCCCN)NC(=O)CNC(=O)[C@H](CCCCN)NC(=O)[C@H](CC(=O)O)NC(=O)[C@H](Cc1cnc[nH]1)NC(=O)[C@H](CC(C)C)NC(=O)[C@H]1CCC[C@@H]1NC(=O)[C@H](CCC(N)=O)NC(=O)[C@H]1CCC[C@@H]1NC(=O)[C@H](CCC(=O)O)NC(=O)[C@H](CO)NC(=O)[C@@H](NC(=O)[C@H]1CCC[C@@H]1N)C(C)C)[C@@H](C)CC)C(=O)N[C@@H](C)C(=O)N[C@H]1CCC[C@@H]1C(=O)N[C@H](C(=O)N[C@@H](Cc1cnc[nH]1)C(=O)N[C@H](C(=O)N[C@H]1CCC[C@@H]1C(N)=O)[C@@H](C)O)[C@@H](C)CC` ({ACPC(1S,2S)}-VSE[X1]Q[X1]LHDKGK[X1]IQD[X1]RRR[X2]FLH[X2]LIA[X1]IHT-{NH(1S,2S-2-CONH2-cPent)}), in assay [1], the EC50 is 0.51 nM. Moreover, the fold change (FC) in assay [2] was found to be 7.4. The inhibition result in assay [4] is “Active”.

The values above are taken from ChEMBL document CHEMBL4024754, “Development of Potent, Protease-Resistant Agonists of the Parathyroid Hormone Receptor with Broad β Residue Distribution” (J Med Chem, 2017).
